Experimental data from ChEMBL document CHEMBL1255347, “Multiclonal outbreak of Klebsiella pneumoniae producing extended-spectrum beta-lactamase CTX-M-2 and novel variant CTX-M-59 in a neonatal intensive care unit in Brazil” (2008).
Values after ≈ are worked out from the molar mass of the structure shown.

Key:
Klebsiella pneumoniae [1] = assay: Antimicrobial activity against CTX-M-2 producing Klebsiella pneumoniae with PFGE pulsotype A by Etest; type: functional
In short: (§1)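 Clinical K. pneumoniae isolates from a neonatal ICU outbreak near São Paulo were typed by XbaI PFGE using Tenover criteria. Cultures were grown in LB broth at 37°C. Etest MICs followed the manufacturer's instructions, with cefotaxime and ceftazidime each tested with and without clavulanic acid.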

Klebsiella pneumoniae [2] = assay: Antimicrobial activity against CTX-M-2 producing Klebsiella pneumoniae with PFGE pulsotype B by Etest; type: functional; in short: as §1
Klebsiella pneumoniae [3] = assay: Antimicrobial activity against CTX-M-59 producing Klebsiella pneumoniae with PFGE pulsotype C by Etest; type: functional
Klebsiella pneumoniae [4] = assay: Antimicrobial activity against SHV-5 producing Klebsiella pneumoniae with PFGE pulsotype D by Etest; type: functional; in short: as §1
Klebsiella pneumoniae [5] = assay: Antimicrobial activity against CTX-M-59 producing Klebsiella pneumoniae with PFGE pulsotype E by Etest; type: functional
Klebsiella pneumoniae [6] = assay: Antimicrobial activity against CTX-M-2 producing Klebsiella pneumoniae with PFGE pulsotype F by Etest; type: functional
Klebsiella pneumoniae [7] = assay: Antimicrobial activity against CTX-M-59 producing Klebsiella pneumoniae with PFGE pulsotype G by Etest; type: functional; in short: as §1
Klebsiella pneumoniae [8] = assay: Antimicrobial activity against CTX-M-2 producing Klebsiella pneumoniae with PFGE pulsotype H by Etest; type: functional; in short: as §1
Klebsiella pneumoniae [9] = assay: Antimicrobial activity against CTX-M-2 producing Klebsiella pneumoniae with PFGE pulsotype I by Etest; type: functional
Klebsiella pneumoniae [10] = assay: Antimicrobial activity against CTX-M-2 producing Klebsiella pneumoniae with PFGE pulsotype J by Etest; type: functional
Escherichia coli [11] = assay: Antimicrobial activity against Escherichia coli str. K-12 substr. DH10B harboring plasmid CTX-M-2; type: functional; settings: K-12 DH10B
In short: (§2)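 blaCTX-M PCR products were cut with XbaI/BamHI and cloned into pBC-SK(−), then electroporated into E. coli DH10B. Transformants were selected on LB agar with ampicillin 50 μg/ml and chloramphenicol 30 μg/ml, and sequences were confirmed. These clones were used for β-lactam MICs, with and without clavulanic acid.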

Escherichia coli [12] = assay: Antimicrobial activity against Escherichia coli str. K-12 substr. DH10B harboring plasmid CTX-M-2 in presence of clavulanic acid; type: functional; settings: K-12 DH10B; in short: as §2
Escherichia coli [13] = assay: Antimicrobial activity against Escherichia coli str. K-12 substr. DH10B harboring plasmid CTX-M-59; type: functional; settings: K-12 DH10B; in short: as §2
Escherichia coli [14] = assay: Antimicrobial activity against Escherichia coli str. K-12 substr. DH10B harboring plasmid CTX-M-59 in presence of clavulanic acid; type: functional; settings: K-12 DH10B; in short: as §2
Klebsiella pneumoniae [15] = assay: Antimicrobial activity against SHV-5 producing Klebsiella pneumoniae transconjugants/transformants with PFGE pulsotype D by Etest; type: functional
In short: (§3)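 The recipient was E. coli XL1-Blue Rifr NAr. Plasmids moved by broth mating, with transconjugants selected on LB agar containing ampicillin, rifampin and nalidixic acid, each at 50 μg/ml. Where mating failed, alkaline-lysis plasmid extracts were electroporated and selected on ampicillin 50 μg/ml. β-lactam MICs were read by Etest, with and without clavulanic acid.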

Klebsiella pneumoniae [16] = assay: Antimicrobial activity against CTX-M-2 and TEM-1 producing Klebsiella pneumoniae transconjugants/transformants with PFGE pulsotype B by Etest in presence of clavulanic acid; type: functional; in short: as §3
Klebsiella pneumoniae [17] = assay: Antimicrobial activity against CTX-M-59 and TEM-1 producing Klebsiella pneumoniae transconjugants/transformants with PFGE pulsotype C by Etest in presence of clavulanic acid; type: functional; in short: as §3
Klebsiella pneumoniae [18] = assay: Antimicrobial activity against SHV-5 producing Klebsiella pneumoniae transconjugants/transformants with PFGE pulsotype D by Etest in presence of clavulanic acid; type: functional; in short: as §3
Klebsiella pneumoniae [19] = assay: Antimicrobial activity against CTX-M-59 and TEM-1 producing Klebsiella pneumoniae transconjugants/transformants with PFGE pulsotype E by Etest in presence of clavulanic acid; type: functional; in short: as §3
Klebsiella pneumoniae [20] = assay: Antimicrobial activity against CTX-M-2 and TEM-1 producing Klebsiella pneumoniae transconjugants/transformants with PFGE pulsotype F by Etest in presence of clavulanic acid; type: functional; in short: as §3
Klebsiella pneumoniae [21] = assay: Antimicrobial activity against CTX-M-59 and TEM-1 producing Klebsiella pneumoniae transconjugants/transformants with PFGE pulsotype G by Etest in presence of clavulanic acid; type: functional; in short: as §3
Klebsiella pneumoniae [22] = assay: Antimicrobial activity against CTX-M-2 and TEM-1 producing Klebsiella pneumoniae transconjugants/transformants with PFGE pulsotype H by Etest in presence of clavulanic acid; type: functional
Klebsiella pneumoniae [23] = assay: Antimicrobial activity against CTX-M-2 and TEM-1 producing Klebsiella pneumoniae transconjugants/transformants with PFGE pulsotype I by Etest in presence of clavulanic acid; type: functional; in short: as §3
Klebsiella pneumoniae [24] = assay: Antimicrobial activity against CTX-M-2 and TEM-1 producing Klebsiella pneumoniae transconjugants/transformants with PFGE pulsotype J by Etest in presence of clavulanic acid; type: functional; in short: as §3
Klebsiella pneumoniae [25] = assay: Antimicrobial activity against CTX-M-2 producing Klebsiella pneumoniae with PFGE pulsotype A by Etest in presence of clavulanic acid; type: functional; in short: as §1
Klebsiella pneumoniae [26] = assay: Antimicrobial activity against CTX-M-2 producing Klebsiella pneumoniae with PFGE pulsotype B by Etest in presence of clavulanic acid; type: functional; in short: as §1
Klebsiella pneumoniae [27] = assay: Antimicrobial activity against CTX-M-59 producing Klebsiella pneumoniae with PFGE pulsotype C by Etest in presence of clavulanic acid; type: functional; in short: as §1
Klebsiella pneumoniae [28] = assay: Antimicrobial activity against SHV-5 producing Klebsiella pneumoniae with PFGE pulsotype D by Etest in presence of clavulanic acid; type: functional
Klebsiella pneumoniae [29] = assay: Antimicrobial activity against CTX-M-59 producing Klebsiella pneumoniae with PFGE pulsotype E by Etest in presence of clavulanic acid; type: functional
In short: (§4)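 MICs were determined by Etest strips following the manufacturer's instructions, using cefotaxime and ceftazidime each combined with clavulanic acid. The test strains were clinical NICU outbreak isolates confirmed as ESBL producers by disk diffusion. Pulsotypes were assigned by XbaI PFGE using Tenover relatedness criteria. Cultures were routinely grown in LB broth at 37°C.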

Klebsiella pneumoniae [30] = assay: Antimicrobial activity against CTX-M-2 producing Klebsiella pneumoniae with PFGE pulsotype F by Etest in presence of clavulanic acid; type: functional; in short: as §1
Klebsiella pneumoniae [31] = assay: Antimicrobial activity against CTX-M-59 producing Klebsiella pneumoniae with PFGE pulsotype G by Etest in presence of clavulanic acid; type: functional; in short: as §4
Klebsiella pneumoniae [32] = assay: Antimicrobial activity against CTX-M-2 producing Klebsiella pneumoniae with PFGE pulsotype H by Etest in presence of clavulanic acid; type: functional
In short: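 Etest strips used per manufacturer's instructions to read MICs of cefotaxime and ceftazidime, each with clavulanic acid, on clinical NICU K. pneumoniae outbreak isolates. Isolates were typed by XbaI PFGE using Tenover criteria and routinely grown in LB broth at 37°C.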

Klebsiella pneumoniae [33] = assay: Antimicrobial activity against CTX-M-2 producing Klebsiella pneumoniae with PFGE pulsotype I by Etest in presence of clavulanic acid; type: functional; in short: as §1
Klebsiella pneumoniae [34] = assay: Antimicrobial activity against CTX-M-2 producing Klebsiella pneumoniae with PFGE pulsotype J by Etest in presence of clavulanic acid; type: functional; in short: as §1
Escherichia coli [35] = assay: Antimicrobial activity against CTX-M-2 and TEM-1 producing Escherichia coli transconjugants/transformants with PFGE pulsotype A by Etest in presence of clavulanic acid

Compound `CO/N=C(\C(=O)N[C@@H]1C(=O)N2C(C(=O)O)=C(COC(C)=O)CS[C@H]12)c1csc(N)n1` [CEFOTAXIME] has an MIC (Klebsiella pneumoniae [1]) of over 256 µg/mL, an MIC (Klebsiella pneumoniae [2]) of over 256 µg/mL and an MIC (Klebsiella pneumoniae [3]) of over 256 µg/mL. It also gave an MIC (Klebsiella pneumoniae [4]) of 48 µg/mL (≈ 105 µM), an MIC (Klebsiella pneumoniae [5]) of over 256 µg/mL and an MIC (Klebsiella pneumoniae [6]) of over 256 µg/mL. For the same compound, the MIC (Klebsiella pneumoniae [7]) was over 256 µg/mL, the MIC (Klebsiella pneumoniae [8]) was over 256 µg/mL and the MIC (Klebsiella pneumoniae [9]) was over 256 µg/mL. It also gave an MIC (Klebsiella pneumoniae [10]) of over 256 µg/mL, an MIC (Escherichia coli [11]) of 128 µg/mL (≈ 281 µM) and an MIC (Escherichia coli [12]) of 0.094 µg/mL. For the same compound, the MIC (Escherichia coli [13]) was 96 µg/mL (≈ 211 µM), the MIC (Escherichia coli [14]) was 0.094 µg/mL and the MIC (Klebsiella pneumoniae [15]) was 12 µg/mL (≈ 26.3 µM). The MIC (Klebsiella pneumoniae [16]) was 0.094 µg/mL, the MIC (Klebsiella pneumoniae [17]) was 0.19 µg/mL and the MIC (Klebsiella pneumoniae [18]) was 0.47 µg/mL. The MIC (Klebsiella pneumoniae [19]) was 0.25 µg/mL, the MIC (Klebsiella pneumoniae [20]) was 0.125 µg/mL and the MIC (Klebsiella pneumoniae [21]) was 0.19 µg/mL. For the same compound, the MIC (Klebsiella pneumoniae [22]) was 0.94 µg/mL, the MIC (Klebsiella pneumoniae [23]) was 0.125 µg/mL and the MIC (Klebsiella pneumoniae [24]) was 0.125 µg/mL. It also gave an MIC (Klebsiella pneumoniae [25]) of 0.094 µg/mL, an MIC (Klebsiella pneumoniae [26]) of 0.094 µg/mL and an MIC (Klebsiella pneumoniae [27]) of 0.094 µg/mL. For the same compound, the MIC (Klebsiella pneumoniae [28]) was 0.047 µg/mL, the MIC (Klebsiella pneumoniae [29]) was 0.125 µg/mL and the MIC (Klebsiella pneumoniae [30]) was 0.094 µg/mL. The MIC (Klebsiella pneumoniae [31]) was 0.5 µg/mL, the MIC (Klebsiella pneumoniae [32]) was 1 µg/mL and the MIC (Klebsiella pneumoniae [33]) was 0.094 µg/mL. The MIC (Klebsiella pneumoniae [34]) was 0.094 µg/mL and the MIC (Escherichia coli [35]) was 0.094 µg/mL.
